One data set can be described thus: Safety and tolerability. Format: in vivo, human. The conditions noted are these: for Participants reporting at least 1 AE: n = 16. A digest of the protocol:
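Phase I open-label two-part study in opioid-dependent, HIV-seronegative adults on stable once-daily opioid maintenance, 16 per part. Usual dose alone on day 1, then with test compound 600 mg ER BID on days 2–9, confined day -1 to day 10. Safety assessed by AE reports, vital signs (screening, days 1, 5, 10), ECG/physical exam (screening, day 1, day 10) and clinical labs (days 5, 9).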

In the next data set the test system is HIV‐1. The conditions noted are these: cited from earlier work.
For data set [1] the following is noted: human, in vivo; cited from earlier work.
Data set [2] is classed as in vivo. To be noted: human, plasma, oral.
The mark [3] stands for this setting: Part 1, while receiving MET with FTR.
Where [4] appears, read: Part 2, while receiving BUP/NLX with FTR.

Bounds are passed on as bounds.

`COc1cnc(-n2cnc(C)n2)c2c1c(C(=O)C(=O)N1CCN(C(=O)c3ccccc3)CC1)cn2COP(=O)(O)O` [FTR, Fostemsavir]: the Tolerability entry in “Safety and tolerability” (FTR 600 mg ER BID coadministered with MET or BUP/NLX) is “well tolerated”. For the same compound, the Participants reporting headache in “Safety and tolerability” (setting [3]) was 12.5%; in “Safety and tolerability” (setting [4]), 6.3%. Moreover, the Participants reporting nausea came to 12.5% in “Safety and tolerability” (setting [3]); 18.8% in the data set “Safety and tolerability” (setting [4]). Moreover, the “Participants reporting at least 1 AE” value was 62.5% in the data set “Safety and tolerability” (Part 1, while receiving MET with FTR 600 mg ER BID); 50.0% in the data set “Safety and tolerability” (Part 2, while receiving BUP/NLX with FTR 600 mg ER BID). In addition, in the data set on HIV‐1 (8 days of functional FTR monotherapy, FTR 600 mg ER BID), the “Decline in HIV‐1 RNA” value was 0.8 log10 copies/mL. Also, the “Rate of HIV virological suppression” value in the data set with HIV‐1 (FTR with an optimized background therapy for 24 and 48 weeks) is on record as 54%.

What is called AUC is the area under the concentration-time curve, a measure of exposure. The Cmax is the maximum level reached in the sampled fluid or tissue. For `COc1cnc(-n2cnc(C)n2)c2[nH]cc(C(=O)C(=O)N3CCN(C(=O)c4ccccc4)CC3)c12` [TMR, temsavir], the Accumulation in data set [1] is < 2 fold. In data set [2], this compound returned an AUC of 9760 ng·h/mL. For the same compound, in data set [2] (TMR C12, geometric mean (coefficient of variation [%]), FTR 600 mg ER BID coadministered with BUP/NLX), the concentration at 12 h turned out to be 468 ng/mL. Further, the highest concentration (Cmax) in data set [2] (TMR Cmax, geometric mean (coefficient of variation [%]), FTR 600 mg ER BID coadministered with BUP/NLX) is 2050 ng/mL.

The record behind these values is publication PMC6624406 (British Journal of Clinical Pharmacology, 2019).
